{"data": "Published values gathered from unrelated publications", "method": "competition with immobilised ligand", "RPS6KA3 N-terminal kinase domain": "Ribosomal protein S6 kinase alpha-3, N-terminal kinase domain (RPS6KA3, Homo sapiens, UniProt P51812)", "RPS6KA3 C-terminal kinase domain": "Ribosomal protein S6 kinase alpha-3, C-terminal kinase domain (RPS6KA3, Homo sapiens, UniProt P51812)", "note": "Compare with care: the assays were run in different laboratories."}
{"SMILES": "CCc1ccccc1C(=O)Nc1n[nH]c2c(C)c(F)c(C3C(C#N)=C(C)N(C)C(C)=C3C#N)cc12", "target": "RPS6KA3 N-terminal kinase domain", "test": "cell-free assay", "setting": "1 µM", "remaining binding [%]": 0.3}
{"SMILES": "O=C(NCCCN1CCOCC1)c1ccc(Nc2ncc(Cl)c(-c3ccc(Cl)s3)n2)cc1", "target": "RPS6KA3 N-terminal kinase domain", "test": "binding", "setting": "1 µM", "remaining binding [%]": 61}
{"SMILES": "C[C@H]1CCN(c2nccc(-c3cnn4ncccc34)n2)C1", "target": "RPS6KA3 C-terminal kinase domain", "test": "binding", "setting": "1 µM", "remaining binding [%]": 93}
{"SMILES": "NS(=O)(=O)c1cc(NC(=O)C2(c3ccccc3Cl)CC2)ccc1Oc1cccc(Cl)c1", "target": "RPS6KA3 N-terminal kinase domain", "test": "cell-free assay", "setting": "1 µM", "remaining binding [%]": 92}
{"SMILES": "COc1ccnn2ncc(-c3ccnc(N(C)C)n3)c12", "target": "RPS6KA3 N-terminal kinase domain", "test": "binding", "setting": "1 µM", "remaining binding [%]": 85}
{"SMILES": "CCCOc1ccc([C@H]2[C@H](C(=O)O)[C@@H](c3ccc4c(c3)OCO4)CN2CC(=O)Nc2c(CC)cccc2CC)cc1", "target": "RPS6KA3 N-terminal kinase domain", "test": "cell-free assay", "setting": "1 µM", "remaining binding [%]": 72}
{"SMILES": "CC(C)(C)c1ccc(-c2nc(CBr)nn2-c2cccc(O)c2)cc1", "target": "RPS6KA3 N-terminal kinase domain", "test": "cell-free assay", "setting": "10 µM", "remaining binding [%]": 74}
{"SMILES": "C[C@H](c1ccnc(Nc2nc3ccc(-c4cc(N(C)C)ncn4)cc3[nH]2)c1)N1CCN(C(=O)CC(F)(F)F)CC1", "target": "RPS6KA3 C-terminal kinase domain", "test": "cell-free assay", "setting": "0.1 µM", "remaining binding [%]": 100}
{"SMILES": "Cc1cnc(Nc2ccc(C(=O)N3CCC(N4CCCC4)CC3)cc2)nc1-c1cc2ccccc2s1", "target": "RPS6KA3 C-terminal kinase domain", "test": "binding", "setting": "1 µM", "remaining binding [%]": 80}
{"SMILES": "FC(F)(F)Oc1cccc(-c2cnc3ccc(-c4ccncc4)nn23)c1", "target": "RPS6KA3 N-terminal kinase domain", "test": "binding", "setting": "5 µM", "remaining binding [%]": 57}
{"SMILES": "O=C(Nc1ccc(Oc2ccc(F)cc2)cc1)N1CCc2ncccc2[C@H]1c1ccc(F)cc1", "target": "RPS6KA3 C-terminal kinase domain", "test": "cell-free assay", "setting": "1 µM", "remaining binding [%]": 97}
{"SMILES": "COc1cnc(Nc2cccc(S(N)(=O)=O)c2)nc1N1CCN(c2ccccc2)CC1", "target": "RPS6KA3 N-terminal kinase domain", "test": "binding", "setting": "1 µM", "remaining binding [%]": 89}
{"SMILES": "COc1ncc2cc3ccccc3nc2c1C#N", "target": "RPS6KA3 C-terminal kinase domain", "test": "cell-free assay", "setting": "5 µM", "remaining binding [%]": 96}
{"SMILES": "Cc1cnn2ncc(-c3ccnc(N(C)C)n3)c2c1", "target": "RPS6KA3 C-terminal kinase domain", "test": "binding", "setting": "1 µM", "remaining binding [%]": 100}
{"SMILES": "c1ccc(N2CCN(Cc3nc4ccccc4[nH]3)CC2)nc1", "target": "RPS6KA3 C-terminal kinase domain", "test": "binding", "setting": "1 µM", "remaining binding [%]": 100}
{"SMILES": "O=C(c1ccc(Nc2ncc(Cl)c(-c3ccc(Cl)s3)n2)cc1)N1CCC(N2CCCC2)CC1", "target": "RPS6KA3 C-terminal kinase domain", "test": "binding", "setting": "1 µM", "remaining binding [%]": 100}
{"SMILES": "N[C@@H]1CCN(c2nccc(-c3cnn4ncccc34)n2)C1", "target": "RPS6KA3 C-terminal kinase domain", "test": "binding", "setting": "1 µM", "remaining binding [%]": 41}
{"SMILES": "Nc1ncc2c(n1)-c1c([nH]c3ccc(C#CC4CC4)cc13)CCCC2", "target": "RPS6KA3 C-terminal kinase domain", "test": "binding", "setting": "1 µM", "remaining binding [%]": 100}
{"SMILES": "O=C(c1ccc(Nc2ncc(Cl)c(-c3cc4ccccc4s3)n2)cc1)N1CCC(N2CCCC2)CC1", "target": "RPS6KA3 N-terminal kinase domain", "test": "binding", "setting": "1 µM", "remaining binding [%]": 42}
{"SMILES": "CCN1CCN(Cc2ccc(C(=O)Nc3ccc(C)c(Oc4ccc5c(c4)CC(=O)N5)c3)cc2C(F)(F)F)CC1", "target": "RPS6KA3 C-terminal kinase domain", "test": "binding", "setting": "1 µM", "remaining binding [%]": 100}
{"SMILES": "O=C(NCC1CCOCC1)c1n[nH]cc1NC(=O)c1c(F)cccc1F", "target": "RPS6KA3 C-terminal kinase domain", "test": "binding", "setting": "1 µM", "remaining binding [%]": 98}
{"SMILES": "Cc1c(NC(=O)c2cc(C(N)=O)nc3cc(F)ccc23)c(C(F)(F)F)nn1Cc1ccc(C(C)(C)C)cc1", "target": "RPS6KA3 N-terminal kinase domain", "test": "cell-free assay", "setting": "1 µM", "remaining binding [%]": 100}
{"SMILES": "c1cncc(-c2cccc(Nc3nccc(NC4CCCCC4)n3)c2)c1", "target": "RPS6KA3 C-terminal kinase domain", "test": "binding", "setting": "10 µM", "remaining binding [%]": 79}
{"SMILES": "CN(C)c1nccc(-c2cnn3ncccc23)n1", "target": "RPS6KA3 N-terminal kinase domain", "test": "binding", "setting": "1 µM", "remaining binding [%]": 82}
{"SMILES": "O=C(Nc1c[nH]nc1C(=O)NC1CCNCC1)c1cc(F)cc(F)c1", "target": "RPS6KA3 N-terminal kinase domain", "test": "binding", "setting": "1 µM", "remaining binding [%]": 74}
{"SMILES": "C[C@@H](c1ccc(-n2cnc3c(N)ncnc32)cc1)N1CCc2nn(C)c(Cc3ccccc3)c2C1=O", "target": "RPS6KA3 N-terminal kinase domain", "test": "binding", "setting": "0.1 µM", "remaining binding [%]": 56}
{"SMILES": "O=S(=O)(NC1CCC(c2cc(F)ccc2F)(S(=O)(=O)c2ccc(Cl)cc2)CC1)C(F)(F)F (stereo not shown)", "target": "RPS6KA3 C-terminal kinase domain", "test": "cell-free assay", "setting": "1 µM", "remaining binding [%]": 83}
{"SMILES": "COc1cnc(Nc2cccc(S(N)(=O)=O)c2)nc1N1CCN(c2ccccc2)C(=O)C1", "target": "RPS6KA3 C-terminal kinase domain", "test": "binding", "setting": "1 µM", "remaining binding [%]": 97}
{"SMILES": "O=C(c1ccc(Nc2nccc(-c3cc4ccccc4s3)n2)cc1)N1CCC(N2CCCC2)CC1", "target": "RPS6KA3 N-terminal kinase domain", "test": "binding", "setting": "1 µM", "remaining binding [%]": 78}
{"SMILES": "CN(CCCC(F)(F)F)c1nccc(-c2cnn3ncccc23)n1", "target": "RPS6KA3 C-terminal kinase domain", "test": "binding", "setting": "1 µM", "remaining binding [%]": 100}
{"SMILES": "O=C(NCCCN1CCOCC1)c1ccc(Nc2nccc(-c3cc4ccccc4s3)n2)cc1", "target": "RPS6KA3 N-terminal kinase domain", "test": "binding", "setting": "1 µM", "remaining binding [%]": 76}
{"SMILES": "CNC(=O)[C@@H]1CC[C@@H](n2c(-c3ccc4cnccc4c3)nc3ccc(C(=O)NCc4cccc(C(N)=O)c4)cc32)C1", "target": "RPS6KA3 C-terminal kinase domain", "test": "binding", "setting": "1 µM", "remaining binding [%]": 100}
{"SMILES": "F[C@@H]1CCN(c2nccc(-c3cnn4ncccc34)n2)C1", "target": "RPS6KA3 N-terminal kinase domain", "test": "binding", "setting": "1 µM", "remaining binding [%]": 100}
{"SMILES": "C=CC(=O)N1CCC(C(=O)NCC(=O)N2CCN(c3nc(-c4cnc(N)nc4C(F)F)nc(N4CCOCC4)n3)CC2)CC1", "target": "RPS6KA3 C-terminal kinase domain", "test": "binding", "setting": "1 µM", "remaining binding [%]": 63}
